Columns and labels:
[1] = Cytotoxicity against human DuCaP cells after 72 hrs by AlamarBlue end point assay; type: functional, cell-based
Summary of the method: (§1)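 Cells in phenol-red-free RPMI-1640 at 37 °C, 5% CO2, with 5% FBS (DuCaP 10% FBS). Seeded per well for 24 h: LNCaP 4000, C4-2B 3000, DuCaP 15 000, BPH-1 3000, WPMY-1 2000. Compounds in DMSO were diluted in medium (final DMSO 0.3%). After 72 h, metabolic activity was read by AlamarBlue. Controls were a DMSO equivalent and vinblastine 25 nM.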

[2] = Cytotoxicity against human WPMY-1 cells after 72 hrs by AlamarBlue end point assay; type: cell-based; conditions: WPMY-1, 72 h; summary of the method: as §1
[3] = Cytotoxicity against human C4-2B cells after 72 hrs by AlamarBlue end point assay; type: functional, cell-based; conditions: LNCaP C4-2B; summary of the method: as §1
[4] = system: LNCaP; assay: Cytotoxicity against human LNCAP cells after 72 hrs by AlamarBlue end point assay; type: functional, cell-based; summary of the method: as §1
[5] = Cytotoxicity against human BPH1 cells after 72 hrs by AlamarBlue end point assay; type: cell-based; conditions: BPH-1, 72 h; summary of the method: as §1
[6] = system: LNCaP; assay: Selectivity index, ratio of IC50 for human BPH1 cells to IC50 for human LNCAP cells; type: functional
[7] = system: LNCaP; assay: Cytotoxicity against human LNCAP cells assessed as decrease in cell confluence measured every 2 hrs for 72 hrs by real-time live-cell imaging analysis relative to DMSO control; type: functional, cell-based
Summary of the method: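 LNCaP cells in phenol-red-free RPMI-1640 with 5% FBS were seeded at 4000 per well for 24 h. They were then treated with compounds diluted from DMSO (final DMSO 0.3%). The IncuCyte live-cell imager took images every 2 h for 72 h, and growth was tracked as increasing confluence. Controls were a DMSO equivalent and vinblastine 25 nM.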

[8] = system: LNCaP; assay: Selectivity index, ratio of IC50 for human WPMY-1 cells to IC50 for human LNCAP cells; type: functional

SMILES	IC50 [1]	IC50 [2]	IC50 [3]	IC50 [4]	IC50 [5]	Ratio IC50 [6]	Activity [7]	Ratio IC50 [8]
C=C1C[C@@]23[C@H]4[C@H](OC(=O)/C(C)=C/C)[C@H](OC(=O)/C(C)=C/C)[C@@H]1[C@@H]2C1N(C)C[C@]2(C)C[C@H](O)C[C@@]14[C@]2(O)[C@@H](O)[C@@H]3O (stereo partly drawn)	55.7 nM	86 nM	93.8 nM	50.8 nM	64.3 nM	–	–	–
C=C1C[C@]23C[C@H](O)[C@]4(O)[C@@]5(C)C[C@H](O)C[C@]46C([C@H]2[C@H]1[C@@H](OC(=O)/C(C)=C/C)[C@@H](OC(=O)/C(C)=C/C)[C@H]36)N(C)C5 (stereo partly drawn)	86.9 nM	48.2 nM	45 nM	27.2 nM	29.6 nM	–	–	–
C=C1C[C@]23C[C@H](O)[C@]4(O)[C@@]5(C)C[C@H](O)C[C@]46C([C@H]2[C@H]1[C@@H](OC(=O)/C(C)=C/C)[C@@H](OC(=O)/C(C)=C/CO)[C@H]36)N(C)C5 (stereo partly drawn)	355 nM	328 nM	340 nM	379 nM	177 nM	–	–	–
C=C1C[C@]23C[C@H](O)[C@]4(O)[C@@]5(C)C[C@H](O)C[C@]46C([C@H]2[C@H]1[C@@H](OC(=O)/C(C)=C/C)[C@@H](OC(=O)c1ccccc1)[C@H]36)N(C)C5 (stereo partly drawn)	154 nM	140 nM	205 nM	190 nM	236 nM	–	–	–
C=C1C[C@]23C[C@H](OC(C)=O)[C@]4(O)[C@@]5(C)C[C@H](O)C[C@]46C([C@H]2[C@H]1[C@@H](OC(=O)/C(C)=C/C)[C@@H](OC(=O)/C(C)=C/C)[C@H]36)N(C)C5.O=C(O)C(F)(F)F (stereo partly drawn)	8.7 nM	6.6 nM	6.2 nM	3.1 nM	11.5 nM	3.7	Dose-dependent effect	2.1
C=C1C[C@@]23[C@H]4[C@H](OC(=O)/C(C)=C/CO)[C@H](OC(=O)/C(C)=C/C)[C@@H]1[C@@H]2C1N(C)C[C@]2(C)C[C@H](O)C[C@@]14[C@]2(O)[C@@H](O)[C@@H]3O (stereo partly drawn)	70.7 nM	155 nM	135 nM	72.6 nM	134 nM	–	–	–
CC[C@]1(O)C[C@@H]2CN(CCc3c([nH]c4ccccc34)[C@@](C(=O)OC)(c3cc4c(cc3OC)N(C)[C@H]3[C@@](O)(C(=O)OC)[C@H](OC(C)=O)[C@]5(CC)C=CCN6CC[C@]43[C@@H]65)C2)C1 [VINBLASTINE]	3.7 nM	4.2 nM	2.4 nM	3.2 nM	3.8 nM	–	–	–
C=C1C[C@]23C[C@H](OC(C)=O)[C@]4(O)[C@@]5(C)C[C@H](O)C[C@]46C([C@H]2[C@H]1[C@@H](OC(=O)/C(C)=C/C)[C@@H](OC(=O)/C(C)=C/CO)[C@H]36)N(C)C5 (stereo partly drawn)	9.9 nM	9.6 nM	7 nM	10.9 nM	11.4 nM	–	–	–
C=C1C[C@@]23[C@H]4[C@H](OC(=O)c5ccccc5)[C@H](OC(=O)/C(C)=C/C)[C@@H]1[C@@H]2C1N(C)C[C@]2(C)C[C@H](O)C[C@@]14[C@]2(O)[C@@H](O)[C@@H]3O (stereo partly drawn)	4.1 nM	4.9 nM	5.2 nM	6.7 nM	9.2 nM	–	–	–

Reference: ChEMBL document CHEMBL3758141, “Cytotoxic C20 Diterpenoid Alkaloids from the Australian Endemic Rainforest Plant Anopterus macleayanus” (J Nat Prod, 2015)
